Measurements as given in ChEMBL document CHEMBL4371012, “Development of Macrocyclic Peptides Containing Epoxyketone with Oral Availability as Proteasome Inhibitors” (J Med Chem, 2018).
The source made the active and inactive calls. The calls are words filed in the database; no cut-off is given here.

Columns and labels:
[1] = biological target: T1, Proteasome Macropain subunit MB1 (Homo sapiens, UniProt P28074); test: Inhibition of human 20S proteasome chymotrypsin-like activity using Suc-Leu-Leu-Val-Tyr-AMC as substrate pretreated for 15 mins followed by substrate addition by fluorescence assay
T1 sequence (P28074 whole entry): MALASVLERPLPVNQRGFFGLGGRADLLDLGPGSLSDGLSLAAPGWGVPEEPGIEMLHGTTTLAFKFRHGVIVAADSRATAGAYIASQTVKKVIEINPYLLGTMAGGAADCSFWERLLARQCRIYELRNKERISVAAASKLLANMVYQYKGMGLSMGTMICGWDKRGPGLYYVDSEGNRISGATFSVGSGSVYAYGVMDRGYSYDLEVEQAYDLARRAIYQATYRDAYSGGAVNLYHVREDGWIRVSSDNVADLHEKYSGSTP

RPMI-8226 = test: Antiproliferative activity against human RPMI8226 cells after 72 hrs by MTS assay; format: functional, cell-based; conditions: RPMI-8226, 72 h
[2] = Metabolic stability in mouse liver microsomes assessed as parent compound remaining at 100 uM after 30 mins by LC-MS/MS analysis; format: ADME, Microsome; conditions: read-out: Stability
Outline: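 After the microsomal incubation, the clear supernatant was analysed by ESI LC-MS. The read-out was the relative peak area of each parent compound.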

Mus musculus = test: In vivo inhibition of 20S proteasome chymotrypsin-like activity in Balb/c mouse blood at 30 mg/kg, po measured at 2 to 24 hrs post dose using LLVY-AMC as substrate by fluorescence assay; format: functional, organism-based
Outline: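 BALB/c mice dosed orally in 0.5% CMC-Na vehicle. Blood was sampled at 2 and 24 h after dosing for proteasome chymotrypsin-like activity.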

[3] = Cmax in ICR mouse at 30 mg/kg, po via gavage by LC-MS/MS analysis; format: ADME, organism-based; set-up: dose 30 mg/kg, route oral; conditions: in vivo
MM1.S = test: Antiproliferative activity against human MM1S cells after 72 hrs by MTS assay; format: functional, cell-based
[4] = AUC (0 to t) in ICR mouse at 30 mg/kg, po via gavage after 1 hr by LC-MS/MS analysis; format: ADME, organism-based; set-up: time < 1 hr, dose 30 mg/kg, route oral; conditions: in vivo
[5] = Tmax in ICR mouse at 30 mg/kg, po via gavage by LC-MS/MS analysis; format: ADME, organism-based; conditions: in vivo
MV4-11 = test: Antiproliferative activity against human MV4-11 cells after 72 hrs by MTS assay; format: functional, cell-based; conditions: MV4-11, 72 h

IC50 [1]: 14 nM | IC50 (RPMI-8226): 3 nM | remaining at 0.5 h, 100 µM [2]: 92% | Cmax [3]: 92 ng/mL | IC50 (MM1.S): 1 nM | AUC(0-t) at 1 h [4]: 58 ng·h/mL | Tmax [5]: 13.2 min | IC50 (MV4-11): 3 nM
Structure (SMILES): COC[C@@H]1NC(=O)c2nccn2CCCCCCOC[C@@H](C(=O)N[C@@H](Cc2ccccc2)C(=O)[C@@]2(C)CO2)NC1=O
inhibition (Mus musculus): Active
